# According to ChEMBL document CHEMBL1781995, “Acenaphtho[1,2-b]pyrrole-based selective fibroblast growth factor receptors 1 (FGFR1) inhibitors: design, synthesis, and biological activity” (J Med Chem, 2011):
# Calls of active or inactive are those of the source. The rule behind the calls is not given here.
# What was measured:
# T-24 = assay: Antiproliferative activity against human T24 cells expressing FGFR after 72 hrs by SRB assay; type: functional, cell-based; conditions: T-24, 72 h
# Summary of the method: (§1)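 Cells seeded and grown 24 h, then exposed to increasing compound concentrations for 72 h without medium change. Fixed with cold 10% TCA 1 h at 4 °C, stained 15 min with 4 mg/mL SRB in 1% acetic acid, rinsed, dye dissolved in 10 mM Tris base, A515 read. Inhibition = (1 − A515treated/A515control)×100; IC50 by Logit method from at least three independent tests.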
# [1] = target: T1, Fibroblast growth factor receptor 1 (Homo sapiens, UniProt P11362); assay: Inhibition of FGFR1 in human BxPC3 cells assessed as reduction of Erk1/2 phosphorylation after 12 hrs by Western blot analysis; type: cell-based; conditions: BXPC-3
# Summary of the method: (§2)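 BxPC3 cells plated at 3 × 10^5 per well, serum-starved 24 h, then treated 12 h with compound (1.25, 2.5, 5, 10 μM). Whole-cell lysates run on 10% SDS-PAGE and immunoblotted for phospho-FGFR1 (Tyr653/654), phospho-Erk1/2 (T202/Y204), phospho-Akt and totals, with GAPDH loading control.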
# Target sequence in this assay (P11362 22-822 limits assumed): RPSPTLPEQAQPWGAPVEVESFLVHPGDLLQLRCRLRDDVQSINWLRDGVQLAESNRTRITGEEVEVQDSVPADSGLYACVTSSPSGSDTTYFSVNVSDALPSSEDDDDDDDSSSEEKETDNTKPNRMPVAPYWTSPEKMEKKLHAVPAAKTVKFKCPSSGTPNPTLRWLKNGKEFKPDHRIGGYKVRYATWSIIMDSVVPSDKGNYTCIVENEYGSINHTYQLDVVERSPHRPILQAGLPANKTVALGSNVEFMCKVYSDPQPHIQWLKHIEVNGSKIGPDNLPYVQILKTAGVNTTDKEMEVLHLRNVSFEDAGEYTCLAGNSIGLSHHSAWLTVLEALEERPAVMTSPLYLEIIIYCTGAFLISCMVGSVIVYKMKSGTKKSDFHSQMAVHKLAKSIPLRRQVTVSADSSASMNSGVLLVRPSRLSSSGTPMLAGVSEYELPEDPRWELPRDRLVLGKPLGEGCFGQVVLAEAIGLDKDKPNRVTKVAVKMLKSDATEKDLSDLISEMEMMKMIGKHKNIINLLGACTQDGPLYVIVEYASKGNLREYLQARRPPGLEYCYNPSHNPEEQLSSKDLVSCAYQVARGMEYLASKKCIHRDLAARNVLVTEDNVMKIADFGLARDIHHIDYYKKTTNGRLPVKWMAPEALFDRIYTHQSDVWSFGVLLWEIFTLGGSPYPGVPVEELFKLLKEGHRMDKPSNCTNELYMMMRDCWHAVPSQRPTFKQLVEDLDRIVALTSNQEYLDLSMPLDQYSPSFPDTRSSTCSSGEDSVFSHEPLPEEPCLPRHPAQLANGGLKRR
# [2] = target: T1, Fibroblast growth factor receptor 1; assay: Inhibition of FGFR1 using poly(Glu-Tyr)4:1 as substrate after 60 mins by ELISA
# Target sequence in this assay (P11362 whole entry): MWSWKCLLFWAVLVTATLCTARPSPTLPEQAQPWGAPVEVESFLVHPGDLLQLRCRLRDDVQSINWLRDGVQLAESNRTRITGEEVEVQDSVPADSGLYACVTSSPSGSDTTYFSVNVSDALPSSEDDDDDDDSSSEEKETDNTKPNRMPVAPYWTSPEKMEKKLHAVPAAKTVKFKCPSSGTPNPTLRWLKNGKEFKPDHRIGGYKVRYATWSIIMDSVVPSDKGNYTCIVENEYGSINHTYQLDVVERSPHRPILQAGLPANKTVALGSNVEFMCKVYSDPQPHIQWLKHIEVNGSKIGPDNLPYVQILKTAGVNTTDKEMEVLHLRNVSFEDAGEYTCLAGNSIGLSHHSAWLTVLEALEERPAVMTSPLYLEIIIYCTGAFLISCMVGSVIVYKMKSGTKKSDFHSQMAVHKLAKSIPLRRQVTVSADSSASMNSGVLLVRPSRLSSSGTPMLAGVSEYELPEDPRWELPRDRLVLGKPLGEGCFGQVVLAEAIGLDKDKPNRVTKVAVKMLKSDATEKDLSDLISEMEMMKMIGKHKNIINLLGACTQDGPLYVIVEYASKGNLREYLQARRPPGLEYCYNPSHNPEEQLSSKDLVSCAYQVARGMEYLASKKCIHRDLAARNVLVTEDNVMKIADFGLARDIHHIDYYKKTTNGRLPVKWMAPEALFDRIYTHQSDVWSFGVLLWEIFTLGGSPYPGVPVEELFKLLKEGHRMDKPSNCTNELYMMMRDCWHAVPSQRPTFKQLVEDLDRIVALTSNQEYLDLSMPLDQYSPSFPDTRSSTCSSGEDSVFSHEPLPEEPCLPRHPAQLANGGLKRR
# WI-38 = assay: Antiproliferative activity against human WI38 cells expressing FGFR after 72 hrs by SRB assay; type: cell-based; conditions: WI-38, 72 h; summary of the method: as §1
# [3] = target: T1, Fibroblast growth factor receptor 1; assay: Inhibition of FGFR1 in human BxPC3 cells assessed as reduction of Akt phosphorylation at 10 uM after 12 hrs by Western blot analysis; type: cell-based; conditions: BXPC-3; summary of the method: as §2
# Target sequence in this assay (P11362 22-822 limits assumed): as the sequence (P11362 22-822 limits assumed) above
# BXPC-3 = assay: Antiproliferative activity against human BxPC3 cells expressing FGFR after 72 hrs by SRB assay; type: functional, cell-based; conditions: BXPC-3, 72 h; summary of the method: as §1
# [4] = target: T1, Fibroblast growth factor receptor 1; assay: Inhibition of b-FGF-induced FGFR1 phosphorylation in human BxPC3 cells at 1.25 uM after 12 hrs by Western blot analysis; type: cell-based; conditions: BXPC-3; summary of the method: as §2
# Target sequence in this assay (P11362 22-822 limits assumed): as above
# [5] = target: T1, Fibroblast growth factor receptor 1; assay: Inhibition of FGFR1 in human BxPC3 cells assessed as reduction of Erk1/2 phosphorylation at 10 uM after 12 hrs by Western blot analysis; type: cell-based; conditions: BXPC-3; summary of the method: as §2
# Target sequence in this assay (P11362 22-822 limits assumed): as above
# [6] = target: T1, Fibroblast growth factor receptor 1; assay: Inhibition of b-FGF-induced FGFR1 phosphorylation in human BxPC3 cells after 12 hrs by Western blot analysis; type: cell-based; conditions: BXPC-3; summary of the method: as §2
# Target sequence in this assay (P11362 22-822 limits assumed): as above
# [7] = target: T1, Fibroblast growth factor receptor 1; assay: Inhibition of b-FGF-induced FGFR1 phosphorylation in human BxPC3 cells at 10 uM after 12 hrs by Western blot analysis relative to control; type: cell-based; conditions: BXPC-3; summary of the method: as §2
# Target sequence in this assay (P11362 22-822 limits assumed): as above
# Calf thymus DNA = assay: Binding affinity to calf thymus DNA at 20 uM by circular dichroism assay; type: nucleic-acid assay; conditions: Bos taurus
# [8] = target: Platelet-derived growth factor receptor beta (Homo sapiens, UniProt P09619); assay: Inhibition of PDGFRbeta using poly(Glu-Tyr)4:1 as substrate after 60 mins by ELISA
# Summary of the method: (§3)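 Wells precoated with 20 μg/mL poly(Glu,Tyr)4:1. Detected with PY99 anti-phosphotyrosine, then HRP anti-mouse IgG and o-phenylenediamine/H2O2; stopped with H2SO4, A490. Duplicates per concentration; IC50 from inhibition curves, at least three independent tests.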
# [9] = target: Vascular endothelial growth factor receptor 1 (Homo sapiens, UniProt P17948); assay: Inhibition of VEGFR1 using poly(Glu-Tyr)4:1 as substrate measured after 60 mins by ELISA; summary of the method: as §3
# [10] = target: Fibroblast growth factor receptor 4 (Homo sapiens, UniProt P22455); assay: Inhibition of FGFR4 using poly(Glu-Tyr)4:1 as substrate after 60 mins by ELISA; summary of the method: as §3
# Ephrin type-B receptor 2 = target: T2, Ephrin type-B receptor 2 (Homo sapiens, UniProt P29323); assay: Inhibition of EphB2 expressed in Bac-to-Bac Baculovirus expression system using poly(Glu-Tyr)4:1 as substrate after 60 mins by ELISA; summary of the method: as §3
# T2 sequence (P29323 whole entry): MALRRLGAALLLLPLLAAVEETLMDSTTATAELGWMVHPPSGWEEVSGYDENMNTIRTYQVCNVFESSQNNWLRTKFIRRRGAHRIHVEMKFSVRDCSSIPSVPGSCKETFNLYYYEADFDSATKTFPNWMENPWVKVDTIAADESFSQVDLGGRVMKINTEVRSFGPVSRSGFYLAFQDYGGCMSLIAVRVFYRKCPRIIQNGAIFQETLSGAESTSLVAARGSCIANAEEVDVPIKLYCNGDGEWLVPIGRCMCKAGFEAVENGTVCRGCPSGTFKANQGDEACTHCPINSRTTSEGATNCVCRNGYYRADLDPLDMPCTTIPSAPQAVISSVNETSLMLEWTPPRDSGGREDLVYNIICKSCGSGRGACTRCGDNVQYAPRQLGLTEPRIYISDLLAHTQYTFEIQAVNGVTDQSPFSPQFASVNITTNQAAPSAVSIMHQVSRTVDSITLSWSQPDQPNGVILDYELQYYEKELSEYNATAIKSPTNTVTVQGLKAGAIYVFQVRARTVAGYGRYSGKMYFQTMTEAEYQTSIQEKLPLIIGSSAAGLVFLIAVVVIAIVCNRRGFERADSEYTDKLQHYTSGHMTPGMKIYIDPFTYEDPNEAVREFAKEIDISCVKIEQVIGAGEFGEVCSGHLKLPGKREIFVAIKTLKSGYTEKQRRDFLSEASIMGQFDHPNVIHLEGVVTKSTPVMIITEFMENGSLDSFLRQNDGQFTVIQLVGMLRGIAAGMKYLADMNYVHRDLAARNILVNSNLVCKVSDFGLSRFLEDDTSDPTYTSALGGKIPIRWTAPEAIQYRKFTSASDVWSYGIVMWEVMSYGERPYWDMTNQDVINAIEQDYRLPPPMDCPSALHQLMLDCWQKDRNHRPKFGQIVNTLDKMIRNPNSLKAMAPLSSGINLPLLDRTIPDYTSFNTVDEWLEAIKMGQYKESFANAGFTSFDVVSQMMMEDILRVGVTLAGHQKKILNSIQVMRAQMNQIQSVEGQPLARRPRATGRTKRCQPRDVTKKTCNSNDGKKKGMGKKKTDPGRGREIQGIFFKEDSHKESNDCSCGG
# [11] = target: Proto-oncogene tyrosine-protein kinase receptor Ret (Homo sapiens, UniProt P07949); assay: Inhibition of RET expressed in Bac-to-Bac Baculovirus expression system using poly(Glu-Tyr)4:1 as substrate after 60 mins by ELISA; summary of the method: as §3
# [12] = target: Proto-oncogene tyrosine-protein kinase Src (Homo sapiens, UniProt P12931); assay: Inhibition of c-Src expressed in Bac-to-Bac Baculovirus expression system using poly(Glu-Tyr)4:1 as substrate after 60 mins by ELISA; summary of the method: as §3
# Proto-oncogene tyrosine-protein kinase Src, sequence (P12931 2-536 limits assumed): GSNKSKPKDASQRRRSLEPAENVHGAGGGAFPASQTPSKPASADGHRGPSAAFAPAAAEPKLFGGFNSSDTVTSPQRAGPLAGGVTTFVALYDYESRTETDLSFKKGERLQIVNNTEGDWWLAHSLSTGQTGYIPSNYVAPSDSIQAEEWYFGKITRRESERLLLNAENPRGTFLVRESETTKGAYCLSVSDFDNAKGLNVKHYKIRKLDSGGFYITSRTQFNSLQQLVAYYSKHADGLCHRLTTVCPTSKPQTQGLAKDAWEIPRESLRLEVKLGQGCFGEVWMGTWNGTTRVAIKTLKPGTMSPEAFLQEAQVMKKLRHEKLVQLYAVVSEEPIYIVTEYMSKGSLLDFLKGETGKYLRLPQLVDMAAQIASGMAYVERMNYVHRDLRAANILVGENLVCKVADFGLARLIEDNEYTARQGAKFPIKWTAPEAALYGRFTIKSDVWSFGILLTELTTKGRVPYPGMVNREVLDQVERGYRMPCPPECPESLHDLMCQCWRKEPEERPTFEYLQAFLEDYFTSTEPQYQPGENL
# [13] = target: Fibroblast growth factor receptor 3 (Homo sapiens, UniProt P22607); assay: Inhibition of FGFR3 using poly(Glu-Tyr)4:1 as substrate after 60 mins by ELISA; summary of the method: as §3
# [14] = target: Insulin-like growth factor 1 receptor (Homo sapiens, UniProt P08069); assay: Inhibition of IGF1R expressed in Bac-to-Bac Baculovirus expression system using poly(Glu-Tyr)4:1 as substrate after 60 mins by ELISA; summary of the method: as §3
# Insulin-like growth factor 1 receptor, sequence (P08069 31-736 limits assumed): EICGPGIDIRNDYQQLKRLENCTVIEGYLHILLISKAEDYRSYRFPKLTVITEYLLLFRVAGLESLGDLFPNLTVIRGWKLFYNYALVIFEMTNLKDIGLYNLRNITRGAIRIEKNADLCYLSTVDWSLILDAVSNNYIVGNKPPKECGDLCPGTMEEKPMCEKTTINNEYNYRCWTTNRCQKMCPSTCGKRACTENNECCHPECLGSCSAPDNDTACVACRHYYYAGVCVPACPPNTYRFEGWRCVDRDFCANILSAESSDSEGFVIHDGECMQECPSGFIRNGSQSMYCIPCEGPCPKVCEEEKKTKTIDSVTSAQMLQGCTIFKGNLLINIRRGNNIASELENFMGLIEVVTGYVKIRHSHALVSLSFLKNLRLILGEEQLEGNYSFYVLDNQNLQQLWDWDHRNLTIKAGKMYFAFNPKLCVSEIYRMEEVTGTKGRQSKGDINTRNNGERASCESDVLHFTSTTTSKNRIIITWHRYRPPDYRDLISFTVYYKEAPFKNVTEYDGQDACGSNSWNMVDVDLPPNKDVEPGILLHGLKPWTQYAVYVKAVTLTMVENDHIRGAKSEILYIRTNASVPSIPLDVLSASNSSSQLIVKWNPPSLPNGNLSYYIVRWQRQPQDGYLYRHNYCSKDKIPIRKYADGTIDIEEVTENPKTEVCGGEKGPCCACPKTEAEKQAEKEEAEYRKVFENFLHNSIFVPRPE
# Insulin-like growth factor 1 receptor, sequence (P08069 741-1367 limits assumed): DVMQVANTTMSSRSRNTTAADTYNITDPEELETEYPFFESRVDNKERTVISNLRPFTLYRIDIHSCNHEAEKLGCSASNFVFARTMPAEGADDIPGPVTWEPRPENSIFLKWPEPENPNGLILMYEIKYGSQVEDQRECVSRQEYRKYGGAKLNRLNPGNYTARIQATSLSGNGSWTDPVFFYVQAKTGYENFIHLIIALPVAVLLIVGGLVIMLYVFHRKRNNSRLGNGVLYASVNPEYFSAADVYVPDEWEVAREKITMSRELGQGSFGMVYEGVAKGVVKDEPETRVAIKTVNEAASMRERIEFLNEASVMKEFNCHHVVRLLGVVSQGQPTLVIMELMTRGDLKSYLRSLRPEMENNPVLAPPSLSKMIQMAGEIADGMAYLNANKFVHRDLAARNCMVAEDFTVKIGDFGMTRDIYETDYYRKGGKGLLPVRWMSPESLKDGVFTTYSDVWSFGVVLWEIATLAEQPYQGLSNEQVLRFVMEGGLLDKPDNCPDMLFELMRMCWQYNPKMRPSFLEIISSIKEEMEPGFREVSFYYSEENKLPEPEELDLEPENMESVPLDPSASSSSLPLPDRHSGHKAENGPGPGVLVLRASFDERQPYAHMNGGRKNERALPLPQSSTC
# [15] = target: Mast/stem cell growth factor receptor Kit (Homo sapiens, UniProt P10721); assay: Inhibition of c-kit expressed in Bac-to-Bac Baculovirus expression system using poly(Glu-Tyr)4:1 as substrate after 60 mins by ELISA; summary of the method: as §3
# Ephrin type-A receptor 2 = Ephrin type-A receptor 2 (Homo sapiens, UniProt P29317); assay: Inhibition of EphA2 expressed in Bac-to-Bac Baculovirus expression system using poly(Glu-Tyr)4:1 as substrate after 60 mins by ELISA; summary of the method: as §3
# [16] = target: Vascular endothelial growth factor receptor 2 (Homo sapiens, UniProt P35968); assay: Inhibition of VEGFR2 expressed in Bac-to-Bac Baculovirus expression system using poly(Glu-Tyr)4:1 as substrate after 60 mins by ELISA; summary of the method: as §3
# Vascular endothelial growth factor receptor 2, sequence (P35968 whole entry): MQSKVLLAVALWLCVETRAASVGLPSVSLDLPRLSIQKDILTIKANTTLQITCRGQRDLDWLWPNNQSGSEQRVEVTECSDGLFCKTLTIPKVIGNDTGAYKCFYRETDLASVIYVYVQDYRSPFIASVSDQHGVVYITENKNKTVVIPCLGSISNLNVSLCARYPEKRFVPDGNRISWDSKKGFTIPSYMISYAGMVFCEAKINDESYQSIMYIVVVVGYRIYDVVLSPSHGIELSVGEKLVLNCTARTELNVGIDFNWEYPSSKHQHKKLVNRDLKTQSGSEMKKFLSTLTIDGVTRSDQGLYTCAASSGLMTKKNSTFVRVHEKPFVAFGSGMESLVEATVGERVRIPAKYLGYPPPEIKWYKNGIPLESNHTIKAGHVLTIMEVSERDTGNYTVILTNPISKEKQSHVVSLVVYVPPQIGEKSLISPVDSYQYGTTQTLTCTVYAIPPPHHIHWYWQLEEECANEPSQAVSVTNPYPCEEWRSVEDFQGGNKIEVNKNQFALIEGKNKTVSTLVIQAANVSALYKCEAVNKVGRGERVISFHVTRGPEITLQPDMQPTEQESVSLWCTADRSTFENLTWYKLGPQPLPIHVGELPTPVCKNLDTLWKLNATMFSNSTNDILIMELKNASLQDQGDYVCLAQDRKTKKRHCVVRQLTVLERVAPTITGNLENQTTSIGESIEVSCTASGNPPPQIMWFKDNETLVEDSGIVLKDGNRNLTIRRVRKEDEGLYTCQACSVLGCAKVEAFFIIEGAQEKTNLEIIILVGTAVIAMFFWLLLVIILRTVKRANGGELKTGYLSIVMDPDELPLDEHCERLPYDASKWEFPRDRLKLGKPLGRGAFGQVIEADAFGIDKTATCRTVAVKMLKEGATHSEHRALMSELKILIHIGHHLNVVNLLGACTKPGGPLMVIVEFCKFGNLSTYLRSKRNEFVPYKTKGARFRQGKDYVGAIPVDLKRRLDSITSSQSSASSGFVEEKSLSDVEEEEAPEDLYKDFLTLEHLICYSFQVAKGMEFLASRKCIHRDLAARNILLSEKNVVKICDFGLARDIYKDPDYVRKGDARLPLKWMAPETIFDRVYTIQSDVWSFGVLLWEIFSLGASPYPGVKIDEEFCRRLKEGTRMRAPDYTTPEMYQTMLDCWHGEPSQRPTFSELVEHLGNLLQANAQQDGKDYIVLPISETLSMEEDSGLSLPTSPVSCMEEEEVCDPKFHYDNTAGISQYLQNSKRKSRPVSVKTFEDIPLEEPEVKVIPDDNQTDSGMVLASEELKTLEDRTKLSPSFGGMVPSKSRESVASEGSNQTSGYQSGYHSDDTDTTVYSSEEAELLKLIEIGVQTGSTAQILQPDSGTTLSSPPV
# [17] = target: Macrophage-stimulating protein receptor (Homo sapiens, UniProt Q04912); assay: Inhibition of RON expressed in Bac-to-Bac Baculovirus expression system using poly(Glu-Tyr)4:1 as substrate after 60 mins by ELISA; summary of the method: as §3
# [18] = target: Fibroblast growth factor receptor 2 (Homo sapiens, UniProt P21802); assay: Inhibition of FGFR2 using poly(Glu-Tyr)4:1 as substrate after 60 mins by ELISA; summary of the method: as §3
# [19] = target: Platelet-derived growth factor receptor alpha (Homo sapiens, UniProt P16234); assay: Inhibition of PDGFRalpha using poly(Glu-Tyr)4:1 as substrate after 60 mins by ELISA; summary of the method: as §3
# [20] = target: Tyrosine-protein kinase ABL1 (Homo sapiens, UniProt P00519); assay: Inhibition of Abl using poly(Glu-Tyr)4:1 as substrate after 60 mins by ELISA; summary of the method: as §3
IC50 [2] [nM],IC50 (BXPC-3) [µM],SMILES,IC50 (T-24) [µM],IC50 (WI-38) [µM],further results
19,4.8,C=CCOC(=O)C1=C2C(=NC1=O)c1cccc3cccc2c13,3.9,20.6,inhibition [1]: Dose-dependent effect; inhibition [3]: inactive
> 10000,–,CC(C)Sc1ccc2c3c(cccc13)C1=NC(=O)C(C#N)=C12,–,–,–
485,2.5,C=CCSc1ccc2c3c(cccc13)C1=NC(=O)C(C(=O)OCC)=C12,0.7,4.6,inhibition [4]: Active; inhibition [5]: Active; inhibition [6]: Dose-dependent effect; inhibition [3]: inactive; inhibition [7]: Active
334,–,Cc1c[nH]c(/C=C2\C(=O)Nc3ccccc32)c1CCC(=O)O,–,–,–
> 10000,–,CCOC(=O)C1=C2C(=NC1=O)c1cccc3c(SC(C)C)ccc2c13,–,–,–
> 10000,5.8,CCCSc1ccc2c3c(cccc13)C1=NC(=O)C(C(=O)OCC)=C12,1.7,9.6,Activity (Calf thymus DNA): Active
320,–,CCOC(=O)C1=C2C(=NC1=O)c1cccc3c(SCCO)ccc2c13,–,–,–
> 10000,–,N#CC1=C2C(=NC1=O)c1cccc3c(SCCO)ccc2c13,–,–,–
216,2.5,C=CCOC(=O)C1=C2C(=NC1=O)c1cccc3c(SCC=C)ccc2c13,6.6,19.7,–
3600,–,CC(Sc1ccc2c3c(cccc13)C1=NC(=O)C(C#N)=C12)C1(C)CSCO1 (centres undefined),–,–,–
> 10000,–,CC1OCCC1Sc1ccc2c3c(cccc13)C1=NC(=O)C(C#N)=C12 (centres undefined),–,–,–
> 10000,12.9,C=CCOC(=O)C1=C2C(=NC1=O)c1cccc3c(SCCC)ccc2c13,13.1,33.2,Activity (Calf thymus DNA): Active
424,38.5,C=CCSc1ccc2c3c(cccc13)C1=NC(=O)C(C(=O)OCC(=O)OCC(F)(F)C(F)(F)F)=C12,86.4,45.6,–
> 10000,–,CCCSc1ccc2c3c(cccc13)C1=NC(=O)C(C#N)=C12,–,–,–
> 10000,–,CCOC(=O)C1=C2C(=NC1=O)c1cccc3c(SCCN4CCSC4)ccc2c13,–,–,–
> 10000,56.3,CCCSC(=O)COC(=O)C1=C2C(=NC1=O)c1cccc3c(SCCC)ccc2c13,79.1,> 100,–
4500,25,N#CC1=C2C(=NC1=O)c1cccc3cccc2c13,13.3,21.7,–
577,13.7,C=CCSc1ccc2c3c(cccc13)C1=NC(=O)C(C(=O)OCC(=O)SCCC)=C12,71.8,> 100,–
> 10000,54.1,CCCSc1ccc2c3c(cccc13)C1=NC(=O)C(C(=O)OCC(=O)OCC(F)(F)C(F)(F)F)=C12,> 100,58.8,–
74,4.7,CCOC(=O)C1=C2C(=NC1=O)c1cccc3cccc2c13,2.9,6.2,IC50 [8]: > 10 µM; IC50 [9]: 3.2 µM; IC50 [10]: > 10 µM; IC50 (Ephrin type-B receptor 2): > 10 µM; inhibition [1]: Dose-dependent effect; IC50 [11]: > 10 µM; IC50 [12]: > 10 µM; IC50 [13]: 4.6 µM; IC50 [14]: > 10 µM; inhibition [5]: Active; IC50 [15]: > 10 µM; inhibition [3]: inactive; IC50 (Ephrin type-A receptor 2): > 10 µM; IC50 [16]: > 10 µM; IC50 [17]: > 10 µM; IC50 [18]: > 10 µM; IC50 [19]: > 10 µM; IC50 [20]: > 10 µM
77,23.3,O=C(COC(=O)C1=C2C(=NC1=O)c1cccc3cccc2c13)OCC(F)(F)C(F)(F)F,19,48.3,–
2100,–,CCOC(=O)C1=C2C(=NC1=O)c1cccc3c(SCCc4cnccn4)ccc2c13,–,–,–
> 10000,–,N#CC1=C2C(=NC1=O)c1cccc3c(SCCc4cnccn4)ccc2c13,–,–,–
> 10000,–,C=CCSc1ccc2c3c(cccc13)C1=NC(=O)C(C#N)=C12,–,–,–
> 10000,–,CCOC(=O)C1=C2C(=NC1=O)c1cccc3c(SC(C)C4(C)CSCO4)ccc2c13 (centres undefined),–,–,–
65,10.1,CCCSC(=O)COC(=O)C1=C2C(=NC1=O)c1cccc3cccc2c13,10.5,25.2,–
> 10000,–,CCOC(=O)C1=C2C(=NC1=O)c1cccc3c(SC4CCOC4C)ccc2c13 (centres undefined),–,–,–
> 10000,–,N#CC1=C2C(=NC1=O)c1cccc3c(SCCN4CCSC4)ccc2c13,–,–,–
